Data on one compound can be found in paper PMC3573810 (Drug Design, Development and Therapy, 2013).

Data set [1] has as its system Salmonella typhimurium TA1535. The data set is classed as cell-based. To be noted: NaN3 1 μg/plate alone, no bichalcophene. Put shortly: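 Overnight S. typhimurium TA1535 diluted 10−7, shaken 30 min at 37°C in phosphate buffer with NaN3 (1 μg/plate) plus test compound (10 and 20 μM, or 5 and 10 μM for two compounds) or NaN3 alone. Colonies counted on triplicate plates after 24 h and compared with untreated bacteria. ANOVA with Fisher's PLSD, P<0.05.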

Data set [2] relates to Salmonella typhimurium TA1535. The data set can be described thus: Antimutagenicity assay against sodium azide. The data set is classed as cell-based. A digest of the protocol: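 S. typhimurium TA1535 exposed at 37°C for 30 min to test compound (10 and 20 μM, or 5 and 10 μM for two compounds) and NaN3 (1 μg/plate). Pre-exposure adds NaN3 after the 30 min compound step; co-exposure combines all three together. Plated on minimal glucose agar; revertants counted after 48 h, triplicate. Mutant frequency = mutant colonies/viable colonies.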

Turning to `[N-]=[N+]=[N-].[Na+]` [NaN3, sodium azide], in data set [1], the “Viability, % of control” value is listed as 105 % of control and the “Viability, colonies/plate” value was 36.9 ± 4.3 colonies/plate. In addition, the “NaN3 mutagenicity, revertant colonies/plate” value in data set [2] (NaN3 1 μg/plate alone, spontaneous 34.3 ± 4.0) is listed as 384.7 ± 14.7 (0) revertant colonies/plate. Moreover, the Mutant frequency in data set [2] (NaN3 alone, mutant colonies (Table 6)/viable colonies (Table 3)) is listed as 10.43 (100).
